Test results reported in PubChem BioAssay AID588423 (The Scripps Research Institute Molecular Screening Center, 2011).
Active and inactive are the calls of the source.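 The calls were made as follows: active = IC50 at or below 1 µM; inactive = the rest.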

Molecular target: Protein-arginine deiminase type-4 (Homo sapiens) (UniProt Q9UM07)
Assay: PAD4 enzyme inhibition potency, late-stage follow-up, biochemical, BAEE substrate, citrulline absorbance, 0-15 µM range (AID 588423)
Details: recombinant PAD4, BAEE citrulline colorimetric absorbance
How it was run: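 Assay system: recombinant PAD4 / Medium: pH 7.6 Tris buffer with calcium and DTT / Dosing: 7-point compound series from 0 up to 15 µM / Incubation: 15 min pre-incubation plus 15 min reaction, 37 °C / Detection: citrulline color, absorbance 540 nm / Evaluation: fitted IC50 of PAD4 inhibition / Replicates: duplicate trials at every compound concentration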

Sequence of Protein-arginine deiminase type-4 (Homo sapiens) (Q9UM07 whole entry, looked up): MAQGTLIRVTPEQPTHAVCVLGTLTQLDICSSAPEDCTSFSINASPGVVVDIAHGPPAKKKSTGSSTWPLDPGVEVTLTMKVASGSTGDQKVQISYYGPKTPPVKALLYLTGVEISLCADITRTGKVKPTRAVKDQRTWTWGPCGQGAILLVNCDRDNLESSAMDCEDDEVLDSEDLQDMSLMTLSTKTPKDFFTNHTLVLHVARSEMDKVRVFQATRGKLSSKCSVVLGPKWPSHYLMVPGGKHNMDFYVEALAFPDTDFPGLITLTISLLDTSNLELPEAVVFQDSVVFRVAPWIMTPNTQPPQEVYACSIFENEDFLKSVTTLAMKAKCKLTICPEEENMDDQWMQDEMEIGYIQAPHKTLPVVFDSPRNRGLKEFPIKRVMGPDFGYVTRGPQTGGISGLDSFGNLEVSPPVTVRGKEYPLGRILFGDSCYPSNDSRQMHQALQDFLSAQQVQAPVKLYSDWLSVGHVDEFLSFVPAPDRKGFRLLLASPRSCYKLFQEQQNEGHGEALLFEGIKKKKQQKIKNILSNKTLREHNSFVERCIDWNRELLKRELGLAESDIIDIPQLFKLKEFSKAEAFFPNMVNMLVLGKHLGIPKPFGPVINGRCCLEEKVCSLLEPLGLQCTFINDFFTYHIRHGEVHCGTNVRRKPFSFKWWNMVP

O=C1C(O)=C(O)C(=O)c2ncccc21
IC50: inactive
